The text below walks through data of the array DNA melting data of Ke et al. (doi:10.1101/2024.01.08.574731).

A short description of data set [1]: folding enthalpy; higher = less favourable; fluorescence melt of hairpins on a sequencing array, two-state fit. Particulars: sodium 0.088 M. The method in brief: (§1)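 Folding enthalpy and melting temperature come from bootstrapped two-state fits to Cy3 fluorescence of library hairpins carrying annealed Cy3 and quencher oligos on a sequenced MiSeq flow cell. Imaging was done in 50 mM Na-HEPES pH 8.0, 25 mM NaCl, stepping by 2.5 °C up to 60 °C, and signals were normalised to pre-quench Cy3 and to control constructs. Results of four replicates were combined by inverse variance, and fitted temperatures were raised by 9.35 °C to match UV melts.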

The nature of data set [2]: melting temperature; fluorescence melt of hairpins on a sequencing array, two-state fit, raised by 9.35 °C to match UV melts. Particulars: sodium 0.088 M. The method in brief:
as §1

GCCATGCGAAAGCCCGGC (((..((....))..))): the folding enthalpy in data set [1] is -22.9 kcal/mol. Also, in data set [2], the Tm came out at 43.1 °C.
On the same counts, the results for GCCATGCGAAAGCCGGGC (((..((....))..))) are -26.1 kcal/mol and 55.3 °C.
The corresponding values for GCCATGCGAAAGCGGGGC (((..((....))..))) are -35 kcal/mol and 65.3 °C.
On the same counts, the results for GCCATGCGAAAGCTAGGC (((..((....))..))) are -27.3 kcal/mol and 62.2 °C.
For the sequence GCCATGCGAAAGCTTCGC ((.(.((....)).).)), the folding enthalpy in data set [1] is -8.18 kcal/mol. In addition, in data set [2], the Tm stood at 47.3 °C.
As to GCCATGGGAAACCACAGC ((..(((....)))..)), the folding enthalpy in data set [1] is -12.7 kcal/mol. In data set [2], the Tm turned out to be 26.9 °C.
As for GCCATGGGAAACCATGAC (.(((((....))))).), the folding enthalpy in data set [1] is -19.5 kcal/mol. For the same sequence, in data set [2], the Tm was found to be 41 °C.
On the same counts, the results for GCCATGGGAAACCGTGGC ((((.((....)).)))) are -40.6 kcal/mol and 59 °C.
The corresponding values for GCCATTCGAAAGAACGGC (((.(((....))).))) are -40.1 kcal/mol and 49.6 °C.
As for GCCCAACGAAAGTTTGGC (((.(((....))).))), in data set [1], the folding enthalpy is -28.1 kcal/mol. Also, in data set [2], the Tm stood at 50.2 °C.
On the same counts, the results for GCCCAAGCGAAAGCTGGC (((..(((....)))))) are -17.6 kcal/mol and 53.6 °C.
As to GCCCAAGGAAACTCGGGC ((((.((....)).)))), the folding enthalpy in data set [1] was -26.9 kcal/mol. Also, the Tm in data set [2] worked out at 48.8 °C.
The corresponding values for GCCCAAGGAAACTTGGAC (.(((((....))))).) are -19.6 kcal/mol and 38 °C.
With GCCCACGAAAGTGCAGGC ((((((....)))..))), the folding enthalpy in data set [1] is -28.1 kcal/mol. Further, the Tm in data set [2] is 50.1 °C.
For GCCCACGAAAGTGCTGGC ((((((....)))..))), the folding enthalpy in data set [1] is -18.9 kcal/mol. Further, the Tm in data set [2] amounted to 47.4 °C.
On to GCCCACGAAAGTGGCGGC ((((((....)))..))), for which the folding enthalpy in data set [1] is -14 kcal/mol. In addition, the Tm in data set [2] was determined as 57.6 °C.
For the sequence GCCCACGAAAGTGGTGGC ((((((....)))..))), the folding enthalpy in data set [1] was -13.8 kcal/mol. In addition, the Tm in data set [2] turned out to be 55.4 °C.
The corresponding values for GCCCACGGAAACACGGGC ((((..(....)..)))) are -24.4 kcal/mol and 46.5 °C.
On the same counts, the results for GCCCACGGAAACGCGGAC (.((.((....)).)).) are -18.4 kcal/mol and 32.8 °C.
With GCCCAGCGAAAGCAAGGC (((..((....))..))), the folding enthalpy in data set [1] is -18.5 kcal/mol. The Tm in data set [2] amounted to 56.9 °C.
The corresponding values for GCCCAGCGAAAGCCCGGC (((..((....))..))) are -15.6 kcal/mol and 47.1 °C.
In the case of GCCCAGCGAAAGCGAGGC (((..((....))..))), the folding enthalpy in data set [1] is -20.6 kcal/mol. Also, the Tm in data set [2] was 62.7 °C.
For the sequence GCCCAGCGAAAGCGGAGC ((.(.((....)).).)), the folding enthalpy in data set [1] was -12.7 kcal/mol. The Tm in data set [2] is 53.1 °C.
The corresponding values for GCCCAGCGAAAGCTTCGC ((..(((....)))..)) are -6.41 kcal/mol and 40.3 °C.
The corresponding values for GCCCAGGCGAAAGCCGGC (((..(((....)))))) are -10.1 kcal/mol and 62 °C.
Take GCCCAGGGAAACCCGGGC ((((.((....)).)))): in data set [1], the folding enthalpy is -37.4 kcal/mol. Further, the Tm in data set [2] turned out to be 57.8 °C.
Turning to GCCCAGGGAAACCTGGAC (.(((((....))))).), the folding enthalpy in data set [1] was -13.4 kcal/mol. Further, the Tm in data set [2] is 49.4 °C.
On the same counts, the results for GCCCAGGGAAACTTGGGC (((((.(....).))))) are -36.8 kcal/mol and 56.5 °C.
Take GCCCATCCGAAAGGAGGC (((..(((....)))))): the folding enthalpy in data set [1] was -14.3 kcal/mol. Further, the Tm in data set [2] amounted to 44.5 °C.
Turning to GCCCATCGAAAGATCGGC (((.(((....))).))), in data set [1], the folding enthalpy is -33.6 kcal/mol. The Tm in data set [2] is 44.5 °C.
The corresponding values for GCCCATGGAAACACGGGC ((((.((....)).)))) are -43 kcal/mol and 49.4 °C.
On the same counts, the results for GCCCATGGAAACATAGGC (((.(((....))).))) are -28.1 kcal/mol and 38.3 °C.
On the same counts, the results for GCCCCACGAAAGTGAGGC (((.(((....))).))) are -37.8 kcal/mol and 55.8 °C.
Consider GCCCCAGGAAACCAGGGC ((((..(....)..)))), for which, in data set [1], the folding enthalpy was -23.4 kcal/mol. Besides, in data set [2], the Tm worked out at 45.6 °C.
In the case of GCCCCAGGAAACTGGAGC ((.((((....)))).)), the folding enthalpy in data set [1] was -25.3 kcal/mol. Moreover, the Tm in data set [2] is 46.7 °C.
GCCCCCCGAAAGGGCGGC (((.(((....))).))): the folding enthalpy in data set [1] was -32.6 kcal/mol. The Tm in data set [2] is 60.2 °C.
Regarding GCCCCCGGAAACGAGGGC ((((.((....)).)))), the folding enthalpy in data set [1] is -28.1 kcal/mol. The Tm in data set [2] is 56 °C.
In the case of GCCCCCGGAAACGGGGAC (.(((((....))))).), the folding enthalpy in data set [1] is -11.4 kcal/mol. For the same sequence, the Tm in data set [2] worked out at 53.2 °C.
Turning to GCCCCCTCGAAAGAGGGC (((..(((....)))))), the folding enthalpy in data set [1] is -6 kcal/mol. Further, in data set [2], the Tm is 37.6 °C.
On the same counts, the results for GCCCCGCGAAAGCAAGGC (((..((....))..))) are -16.2 kcal/mol and 46.5 °C.
On the same counts, the results for GCCCCGCGAAAGCAGCGC ((.(.((....)).).)) are -14.2 kcal/mol and 39.7 °C.
On to GCCCCGCGAAAGCCCGGC (((..((....))..))), for which the folding enthalpy in data set [1] was -14.7 kcal/mol. For the same sequence, in data set [2], the Tm came out at 38.9 °C.
The corresponding values for GCCCCGCGAAAGCCTGGC (((..((....))..))) are -17 kcal/mol and 39.5 °C.
The corresponding values for GCCCCGCGAAAGCTAGGC (((..((....))..))) are -18.7 kcal/mol and 45 °C.
The corresponding values for GCCCCGCGAAAGCTCGGC (((..((....))..))) are -20.3 kcal/mol and 38.8 °C.
Take GCCCCGGGAAACCGGAGC ((.((((....)))).)): the folding enthalpy in data set [1] was -22.7 kcal/mol. In addition, the Tm in data set [2] was 56.1 °C.
For GCCCCTCGAAAGAGAGGC (((.(((....))).))), the folding enthalpy in data set [1] is -31.4 kcal/mol. For the same sequence, the Tm in data set [2] is 52.8 °C.
Consider GCCCCTCGAAAGAGGGC (((.(((....)))))), for which, in data set [1], the folding enthalpy was -13 kcal/mol. In data set [2], the Tm was 61.5 °C.
On the same counts, the results for GCCCCTTCGAAAGAAGGC (((..(((....)))))) are -8.55 kcal/mol and 37 °C.
On the same counts, the results for GCCCGAACGAAAGTTGGC (((..(((....)))))) are -19.2 kcal/mol and 42.6 °C.
Take GCCCGAGGAAACTCGGAC (.(((((....))))).): the folding enthalpy in data set [1] is -13.1 kcal/mol. The Tm in data set [2] worked out at 48.4 °C.
On the same counts, the results for GCCCGCGAAAGCGCAGGC ((((((....)))..))) are -20.1 kcal/mol and 56.3 °C.
Regarding GCCCGCGAAAGCGCTGGC ((((((....)))..))), in data set [1], the folding enthalpy was -16.5 kcal/mol. Also, the Tm in data set [2] is 58.5 °C.
Turning to GCCCGCGAAAGCGTAGGC ((((((....)))..))), in data set [1], the folding enthalpy is -22.3 kcal/mol. Moreover, the Tm in data set [2] was determined as 62.4 °C.
The corresponding values for GCCCGCGGAAACACGGGC (((((.(....).))))) are -47.9 kcal/mol and 62.9 °C.
Consider GCCCGGCGAAAGCCGAGC ((.((((....)))).)), for which the folding enthalpy in data set [1] is -18.4 kcal/mol. In data set [2], the Tm came to 68.3 °C.
As to GCCCGGCGAAAGCCTCGC ((..(((....)))..)), the folding enthalpy in data set [1] is -6.9 kcal/mol. In data set [2], the Tm stood at 27.3 °C.
The corresponding values for GCCCGGCGAAAGCGCGGC (((..((....))..))) are -16.1 kcal/mol and 61.7 °C.
On the same counts, the results for GCCCGGCGAAAGCGTGGC (((..((....))..))) are -20.2 kcal/mol and 57.9 °C.
On to GCCCGGTCGAAAGACGGC (((..(((....)))))), for which the folding enthalpy in data set [1] was -18.1 kcal/mol. In data set [2], the Tm is 51.7 °C.
On the same counts, the results for GCCCGTCCGAAAGGAGGC (((..(((....)))))) are -13.9 kcal/mol and 43.6 °C.
On the same counts, the results for GCCCGTCGAAAGACGGC (((.(((....)))))) are -10.7 kcal/mol and 63.6 °C.
Turning to GCCCGTTCGAAAGAAGGC (((..(((....)))))), the folding enthalpy in data set [1] was -12.3 kcal/mol. Also, the Tm in data set [2] worked out at 33.1 °C.
For GCCCTACGAAAGTAAGGC (((.(((....))).))), in data set [1], the folding enthalpy was -31.3 kcal/mol. For the same sequence, in data set [2], the Tm came out at 47.4 °C.
For GCCCTACGAAAGTACGGC (((.(((....))).))), in data set [1], the folding enthalpy is -27.3 kcal/mol. In data set [2], the Tm was found to be 46.2 °C.
The corresponding values for GCCCTAGGAAACTAGAGC ((.((((....)))).)) are -25 kcal/mol and 34.3 °C.
The corresponding values for GCCCTATCGAAAGATGGC (((..(((....)))))) are -23.5 kcal/mol and 37.5 °C.
Turning to GCCCTCGAAAGAGACGGC ((((((....)))..))), in data set [1], the folding enthalpy was -25.3 kcal/mol. Also, the Tm in data set [2] was determined as 44.8 °C.
On to GCCCTCGAAAGAGAGGGC ((((((....)))..))), for which, in data set [1], the folding enthalpy is -33 kcal/mol. The Tm in data set [2] worked out at 59.9 °C.
On the same counts, the results for GCCCTCGAAAGAGATGGC ((((((....)))..))) are -23.6 kcal/mol and 46.4 °C.
GCCCTCGAAAGAGCGGC ((((((....))).))): the folding enthalpy in data set [1] is -37.3 kcal/mol. For the same sequence, the Tm in data set [2] turned out to be 55.7 °C.
As for GCCCTCGAAAGAGGTGGC ((((((....)))..))), in data set [1], the folding enthalpy was -17.7 kcal/mol. Also, in data set [2], the Tm was 48.4 °C.
The corresponding values for GCCCTCGGAAACGAGAGC ((.((((....)))).)) are -27.2 kcal/mol and 49.1 °C.
